Measurements reported in ChEMBL document CHEMBL3864165, “Design, synthesis, and AChE inhibitory activity of new benzothiazole-piperazines” (Bioorg Med Chem Lett, 2016).

What was measured:
[1] = target: Acetylcholinesterase (Electrophorus electricus) (UniProt O42275); experiment: Inhibition of electric eel AChE at 10^-6 M preincubated for 15 mins followed by acetylthiocholine iodide substrate addition measured for 5 mins by Ellman's spectrophotometric method relative to control
[2] = target: Acetylcholinesterase (Electrophorus electricus) (UniProt O42275); experiment: Inhibition of electric eel AChE at 10^-7 M preincubated for 15 mins followed by acetylthiocholine iodide substrate addition measured for 5 mins by Ellman's spectrophotometric method relative to control
[3] = target: Acetylcholinesterase (Electrophorus electricus) (UniProt O42275); experiment: Inhibition of electric eel AChE at 10^-3 M preincubated for 15 mins followed by acetylthiocholine iodide substrate addition measured for 5 mins by Ellman's spectrophotometric method relative to control
[4] = target: Acetylcholinesterase (Electrophorus electricus) (UniProt O42275); experiment: Inhibition of electric eel AChE at 10^-4 M preincubated for 15 mins followed by acetylthiocholine iodide substrate addition measured for 5 mins by Ellman's spectrophotometric method relative to control
Acetylcholinesterase [5] = target: T1, Acetylcholinesterase (Electrophorus electricus, UniProt O42275); experiment: Inhibition of electric eel AChE preincubated for 15 mins followed by acetylthiocholine iodide substrate addition measured for 5 mins by Ellman's spectrophotometric method
Acetylcholinesterase [6] = target: T1, Acetylcholinesterase; experiment: Mixed-type inhibition of electric eel AChE preincubated for 15 mins followed by acetylthiocholine iodide substrate addition measured for 5 mins by Lineweaver-Burk plot analysis
Procedure, shortened: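 Substrate-velocity curves recorded with and without inhibitor, with initial velocities measured at acetylthiocholine (ATC) concentrations from 600 µM down to 18.75 µM. Data analysed as 1/V plots. Ki taken as the x-axis intercept of a secondary plot of 1/V versus inhibitor concentration.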

[7] = Cytotoxicity against mouse NIH/3T3 cells after 24 hrs by MTT assay; details: NIH/3T3 cells
[8] = Ratio of compound IC50 to donepezil IC50 for mouse NIH/3T3 cells; format: ADME, cell-based; details: read-out: Ratio IC50
Salmonella typhimurium [9] = experiment: Genotoxicity in Salmonella typhimurium TA98 assessed as increase in number of revertants at 0.156 mg/ml in presence of aroclor-1254-induced Sprague-Dawley rat liver S9 fraction by Ames-MPF assay relative to control; format: toxicity, organism-based; details: salmonella enterica subsp. enterica serovar typhimurium
Procedure, shortened: (§1)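 Ames MPF microplate fluctuation format, run with and without S9 metabolic activation. The read-out is the count of positive (revertant) wells. A run is accepted only when positive controls give more than 25 positive wells and negative controls give fewer than eight.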

Salmonella typhimurium [10] = experiment: Genotoxicity in Salmonella typhimurium TA98 assessed as increase in number of revertants at 0.3125 mg/ml in presence of aroclor-1254-induced Sprague-Dawley rat liver S9 fraction by Ames-MPF assay relative to control; format: toxicity, organism-based; details: salmonella enterica subsp. enterica serovar typhimurium; procedure, shortened: as §1
Salmonella typhimurium [11] = experiment: Genotoxicity in Salmonella typhimurium TA98 assessed as increase in number of revertants at 0.625 mg/ml in presence of aroclor-1254-induced Sprague-Dawley rat liver S9 fraction by Ames-MPF assay relative to control; format: toxicity, organism-based; details: salmonella enterica subsp. enterica serovar typhimurium; procedure, shortened: as §1
Salmonella typhimurium [12] = experiment: Genotoxicity in Salmonella typhimurium TA98 assessed as increase in number of revertants at 1.25 mg/ml in presence of aroclor-1254-induced Sprague-Dawley rat liver S9 fraction by Ames-MPF assay relative to control; format: toxicity, organism-based; details: salmonella enterica subsp. enterica serovar typhimurium; procedure, shortened: as §1
Salmonella typhimurium [13] = experiment: Genotoxicity in Salmonella typhimurium TA98 assessed as increase in number of revertants at 2.5 mg/ml in presence of aroclor-1254-induced Sprague-Dawley rat liver S9 fraction by Ames-MPF assay relative to control; format: toxicity, organism-based; details: salmonella enterica subsp. enterica serovar typhimurium; procedure, shortened: as §1
Salmonella typhimurium [14] = experiment: Genotoxicity in Salmonella typhimurium TA98 assessed as increase in number of revertants at 5 mg/ml in presence of aroclor-1254-induced Sprague-Dawley rat liver S9 fraction by Ames-MPF assay relative to control; format: toxicity, organism-based; details: salmonella enterica subsp. enterica serovar typhimurium; procedure, shortened: as §1
Salmonella typhimurium [15] = experiment: Genotoxicity in Salmonella typhimurium TA98 assessed as increase in number of revertants at 0.156 mg/ml in absence of aroclor-1254-induced Sprague-Dawley rat liver S9 fraction by Ames-MPF assay relative to control; format: toxicity, organism-based; details: salmonella enterica subsp. enterica serovar typhimurium; procedure, shortened: as §1
Salmonella typhimurium [16] = experiment: Genotoxicity in Salmonella typhimurium TA98 assessed as increase in number of revertants at 0.3125 mg/ml in absence of aroclor-1254-induced Sprague-Dawley rat liver S9 fraction by Ames-MPF assay relative to control; format: toxicity, organism-based; details: salmonella enterica subsp. enterica serovar typhimurium; procedure, shortened: as §1
Salmonella typhimurium [17] = experiment: Genotoxicity in Salmonella typhimurium TA98 assessed as increase in number of revertants at 0.625 mg/ml in absence of aroclor-1254-induced Sprague-Dawley rat liver S9 fraction by Ames-MPF assay relative to control; format: toxicity, organism-based; details: salmonella enterica subsp. enterica serovar typhimurium; procedure, shortened: as §1
Salmonella typhimurium [18] = experiment: Genotoxicity in Salmonella typhimurium TA98 assessed as increase in number of revertants at 1.25 mg/ml in absence of aroclor-1254-induced Sprague-Dawley rat liver S9 fraction by Ames-MPF assay relative to control; format: toxicity, organism-based; details: salmonella enterica subsp. enterica serovar typhimurium; procedure, shortened: as §1
Salmonella typhimurium [19] = experiment: Genotoxicity in Salmonella typhimurium TA98 assessed as increase in number of revertants at 2.5 mg/ml in absence of aroclor-1254-induced Sprague-Dawley rat liver S9 fraction by Ames-MPF assay relative to control; format: toxicity, organism-based; details: salmonella enterica subsp. enterica serovar typhimurium; procedure, shortened: as §1
Salmonella typhimurium [20] = experiment: Genotoxicity in Salmonella typhimurium TA98 assessed as increase in number of revertants at 5 mg/ml in absence of aroclor-1254-induced Sprague-Dawley rat liver S9 fraction by Ames-MPF assay relative to control; format: toxicity, organism-based; details: salmonella enterica subsp. enterica serovar typhimurium; procedure, shortened: as §1
Salmonella typhimurium [21] = experiment: Genotoxicity in Salmonella typhimurium TA100 assessed as increase in number of revertants at 0.156 mg/ml in presence of aroclor-1254-induced Sprague-Dawley rat liver S9 fraction by Ames-MPF assay relative to control; format: toxicity, organism-based; details: salmonella enterica subsp. enterica serovar typhimurium; procedure, shortened: as §1
Salmonella typhimurium [22] = experiment: Genotoxicity in Salmonella typhimurium TA100 assessed as increase in number of revertants at 0.3125 mg/ml in presence of aroclor-1254-induced Sprague-Dawley rat liver S9 fraction by Ames-MPF assay relative to control; format: toxicity, organism-based; details: salmonella enterica subsp. enterica serovar typhimurium; procedure, shortened: as §1
Salmonella typhimurium [23] = experiment: Genotoxicity in Salmonella typhimurium TA100 assessed as increase in number of revertants at 0.625 mg/ml in presence of aroclor-1254-induced Sprague-Dawley rat liver S9 fraction by Ames-MPF assay relative to control; format: toxicity, organism-based; details: salmonella enterica subsp. enterica serovar typhimurium; procedure, shortened: as §1
Salmonella typhimurium [24] = experiment: Genotoxicity in Salmonella typhimurium TA100 assessed as increase in number of revertants at 1.25 mg/ml in presence of aroclor-1254-induced Sprague-Dawley rat liver S9 fraction by Ames-MPF assay relative to control; format: toxicity, organism-based; details: salmonella enterica subsp. enterica serovar typhimurium; procedure, shortened: as §1
Salmonella typhimurium [25] = experiment: Genotoxicity in Salmonella typhimurium TA100 assessed as increase in number of revertants at 2.5 mg/ml in presence of aroclor-1254-induced Sprague-Dawley rat liver S9 fraction by Ames-MPF assay relative to control; format: toxicity, organism-based; details: salmonella enterica subsp. enterica serovar typhimurium; procedure, shortened: as §1
Salmonella typhimurium [26] = experiment: Genotoxicity in Salmonella typhimurium TA100 assessed as increase in number of revertants at 5 mg/ml in presence of aroclor-1254-induced Sprague-Dawley rat liver S9 fraction by Ames-MPF assay relative to control; format: toxicity, organism-based; details: salmonella enterica subsp. enterica serovar typhimurium; procedure, shortened: as §1
Salmonella typhimurium [27] = experiment: Genotoxicity in Salmonella typhimurium TA100 assessed as increase in number of revertants at 0.156 mg/ml in absence of aroclor-1254-induced Sprague-Dawley rat liver S9 fraction by Ames-MPF assay relative to control; format: toxicity, organism-based; details: salmonella enterica subsp. enterica serovar typhimurium; procedure, shortened: as §1
Salmonella typhimurium [28] = experiment: Genotoxicity in Salmonella typhimurium TA100 assessed as increase in number of revertants at 0.3125 mg/ml in absence of aroclor-1254-induced Sprague-Dawley rat liver S9 fraction by Ames-MPF assay relative to control; format: toxicity, organism-based; details: salmonella enterica subsp. enterica serovar typhimurium; procedure, shortened: as §1
Salmonella typhimurium [29] = experiment: Genotoxicity in Salmonella typhimurium TA100 assessed as increase in number of revertants at 0.625 mg/ml in absence of aroclor-1254-induced Sprague-Dawley rat liver S9 fraction by Ames-MPF assay relative to control; format: toxicity, organism-based; details: salmonella enterica subsp. enterica serovar typhimurium; procedure, shortened: as §1
Salmonella typhimurium [30] = experiment: Genotoxicity in Salmonella typhimurium TA100 assessed as increase in number of revertants at 1.25 mg/ml in absence of aroclor-1254-induced Sprague-Dawley rat liver S9 fraction by Ames-MPF assay relative to control; format: toxicity, organism-based; details: salmonella enterica subsp. enterica serovar typhimurium; procedure, shortened: as §1
Salmonella typhimurium [31] = experiment: Genotoxicity in Salmonella typhimurium TA100 assessed as increase in number of revertants at 2.5 mg/ml in absence of aroclor-1254-induced Sprague-Dawley rat liver S9 fraction by Ames-MPF assay relative to control; format: toxicity, organism-based; details: salmonella enterica subsp. enterica serovar typhimurium; procedure, shortened: as §1
Salmonella typhimurium [32] = experiment: Genotoxicity in Salmonella typhimurium TA100 assessed as increase in number of revertants at 5 mg/ml in absence of aroclor-1254-induced Sprague-Dawley rat liver S9 fraction by Ames-MPF assay relative to control; format: toxicity, organism-based; details: salmonella enterica subsp. enterica serovar typhimurium; procedure, shortened: as §1

Acetylcholinesterase (Electrophorus electricus), sequence (O42275 24-633 limits assumed): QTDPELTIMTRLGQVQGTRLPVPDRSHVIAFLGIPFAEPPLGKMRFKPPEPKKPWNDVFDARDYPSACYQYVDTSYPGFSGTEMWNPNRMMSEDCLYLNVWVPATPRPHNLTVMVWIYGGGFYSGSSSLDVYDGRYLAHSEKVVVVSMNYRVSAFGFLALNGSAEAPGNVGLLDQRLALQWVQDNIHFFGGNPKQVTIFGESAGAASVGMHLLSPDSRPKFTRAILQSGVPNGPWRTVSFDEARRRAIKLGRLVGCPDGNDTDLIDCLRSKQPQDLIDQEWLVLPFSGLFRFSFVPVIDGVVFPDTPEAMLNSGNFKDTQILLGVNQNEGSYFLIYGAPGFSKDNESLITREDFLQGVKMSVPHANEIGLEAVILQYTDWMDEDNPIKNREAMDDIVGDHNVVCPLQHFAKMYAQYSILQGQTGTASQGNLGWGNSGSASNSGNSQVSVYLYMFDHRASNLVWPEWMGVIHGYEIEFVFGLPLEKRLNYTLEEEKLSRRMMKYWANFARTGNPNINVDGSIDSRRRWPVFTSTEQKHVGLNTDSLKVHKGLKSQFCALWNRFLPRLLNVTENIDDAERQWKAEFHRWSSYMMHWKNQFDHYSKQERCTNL
T1 sequence (O42275 whole entry): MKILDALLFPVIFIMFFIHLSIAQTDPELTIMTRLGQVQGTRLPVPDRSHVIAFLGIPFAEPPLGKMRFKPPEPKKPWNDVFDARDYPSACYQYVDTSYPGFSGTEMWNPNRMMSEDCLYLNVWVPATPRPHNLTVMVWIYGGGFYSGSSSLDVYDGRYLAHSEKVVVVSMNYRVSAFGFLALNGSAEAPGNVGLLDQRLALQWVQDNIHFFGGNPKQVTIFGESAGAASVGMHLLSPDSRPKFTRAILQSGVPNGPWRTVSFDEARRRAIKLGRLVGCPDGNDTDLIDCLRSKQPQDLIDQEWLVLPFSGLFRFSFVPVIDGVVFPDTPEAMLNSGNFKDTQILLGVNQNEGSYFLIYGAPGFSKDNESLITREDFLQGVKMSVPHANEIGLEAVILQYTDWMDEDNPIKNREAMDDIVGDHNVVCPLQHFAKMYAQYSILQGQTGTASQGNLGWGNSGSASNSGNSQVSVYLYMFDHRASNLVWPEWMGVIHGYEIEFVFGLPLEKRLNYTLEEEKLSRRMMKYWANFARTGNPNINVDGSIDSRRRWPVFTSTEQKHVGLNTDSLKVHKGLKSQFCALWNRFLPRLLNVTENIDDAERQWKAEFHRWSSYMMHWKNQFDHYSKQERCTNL

## COc1cc2nc(NC(=O)CN3CCN(CCN(C)C)CC3)sc2cc1OC
[1]
  inhibition: > 50%
[2]
  inhibition: > 50%
[3]
  inhibition: > 95%
[4]
  inhibition: 90%
Acetylcholinesterase [5]
  IC50: 0.0462 µM
Acetylcholinesterase [6]
  Ki: 0.11 µM
[7]
  IC50 at 24 h: > 1000 µM
[8]
  selectivity ratio: 3
Salmonella typhimurium [9]
  fold change (FC): 0.22
Salmonella typhimurium [10]
  fold change (FC): 0.65
Salmonella typhimurium [11]
  fold change (FC): 0.97
Salmonella typhimurium [12]
  fold change (FC): 0.43
Salmonella typhimurium [13]
  fold change (FC): 0
Salmonella typhimurium [14]
  fold change (FC): 0
Salmonella typhimurium [15]
  fold change (FC): 0.87
Salmonella typhimurium [16]
  fold change (FC): 1.14
Salmonella typhimurium [17]
  fold change (FC): 1.03
Salmonella typhimurium [18]
  fold change (FC): 0.33
Salmonella typhimurium [19]
  fold change (FC): 0.33
Salmonella typhimurium [20]
  fold change (FC): 0.11
Salmonella typhimurium [21]
  fold change (FC): 0.78
Salmonella typhimurium [22]
  fold change (FC): 0.55
Salmonella typhimurium [23]
  fold change (FC): 0.55
Salmonella typhimurium [24]
  fold change (FC): 1.09
Salmonella typhimurium [25]
  fold change (FC): 0.55
Salmonella typhimurium [26]
  fold change (FC): 0.47
Salmonella typhimurium [27]
  fold change (FC): 0.66
Salmonella typhimurium [28]
  fold change (FC): 0.49
Salmonella typhimurium [29]
  fold change (FC): 0.27
Salmonella typhimurium [30]
  fold change (FC): 0.27
Salmonella typhimurium [31]
  fold change (FC): 0
Salmonella typhimurium [32]
  fold change (FC): 0

## COc1ccc(CN2CCN(CC(=O)Nc3nc4cc(OC)c(OC)cc4s3)CC2)cc1
[1]
  inhibition: > 50%
Acetylcholinesterase [5]
  IC50: 0.252 µM

## COc1cc2nc(NC(=O)CN3CCN(Cc4ccc(Cl)cc4)CC3)sc2cc1OC
[1]
  inhibition: > 50%
Acetylcholinesterase [5]
  IC50: 0.13 µM

## COc1ccc2nc(NC(=O)CN3CCN(Cc4ccc(Cl)cc4)CC3)sc2c1
[1]
  inhibition: > 50%
[3]
  inhibition: > 95%
[4]
  inhibition: 90%
Acetylcholinesterase [5]
  IC50: 0.22 µM
